Screening data (PubChem)
GRK2 inh: compounds blocking aptamer binding on GRK2 – biochemical, human GRK2, bead flow cytometry, HTS, primary screen. FAM-aptamer displacement from GRK2. inhibition of aptamer binding, % at 10 µM. 330,000 compounds, 0.59% hits. AID 488847, 2010;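 active = inhibition of aptamer binding above 40%, roughly 3 SD of noise, on plates passing a quality check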;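 note: median bead fluorescence of bound FAM aptamer so fluorescent compounds give negative values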
DNMT1 inh: human DNMT1 methyltransferase inhibitors, primary screen, biochemical, molecular beacon, fluorescence, HinP1I cleavage, uHTS; DNA (cytosine-5)-methyltransferase 1 (Homo sapiens), P26358; inhibition (reported as % activation of signal), % at 10 µM; 360,000 compounds, 0.83% hits; in the data active = inhibition above about 50%
Scp-1 inhibitor: Scp-1 phosphatase inhibitors, primary screen, biochemical, colorimetric, uHTS | Carboxy-terminal domain RNA polymerase II polypeptide A small phosphatase 1 (Homo … | Recombinant Scp1, phosphopeptide, malachite green phosphate absorbance | inhibition, % at 20 µM | 340,000 compounds, 0.88% hits | AID 493091, 2011;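 active = inhibition above about 50% at 20 µM, limit read from the data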;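 note: plate controls were DMSO wells with enzyme for no effect and wells lacking enzyme for full effect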
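Test system: SCP-1 phosphatase catalytic domain, residues 76-261; measured by: colorimetric phosphate reagent with accelerator and stabiliser, absorbance at 630 nm; timing: enzyme reaction 45 min at room temperature, colour 5 min, stabilisation 30 min; also added: Phosphorylated 17-residue peptide substrate; compound dosing: one concentration, 20 µM, with 1.0% DMSO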
SUMO1 PPI mod: modulators of SUMO1 protein-protein interactions, primary screen, biochemical, uHTS | 360,000 compounds, 0.33% hits | inhibition, % at 20 µM | Small ubiquitin-related modifier 1 (Homo sapiens), P63165 | SUMO1 binding to a labelled peptide, TR-FRET, 1 h; in the data active = inhibition above about 37%
Target sequence (P63165 whole entry, looked up): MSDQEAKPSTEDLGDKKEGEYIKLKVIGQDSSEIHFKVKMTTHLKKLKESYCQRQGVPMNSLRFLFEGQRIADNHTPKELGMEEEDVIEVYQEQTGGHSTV
LMPTP block: LMPTP phosphatase inhibitors, primary screen, biochemical, fluorescence intensity, uHTS | inhibition, % at 20 µM | Low molecular weight phosphotyrosine protein phosphatase (Homo sapiens), P24666 | 360,000 compounds, 0.22% hits | recombinant LMPTP-A, OMFP fluorogenic substrate | AID 651560, 2012;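 active = compounds that cut the enzyme signal by at least half of the control window in the single-dose screen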;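 note: plate controls were DMSO wells with enzyme plus substrate for no effect and substrate without enzyme for full effect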
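test system = LMPTP-A | amount = 0.625 nM LMPTP-A final | reagent = fluorogenic phosphatase substrate OMFP at 400 µM final | incubation = 50 min at room temperature | benchmarks = no-enzyme low control, uninhibited high control | medium = Bis-Tris pH 6.0, DTT, detergent | signal = fluorescence intensity of OMFP turnover product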
STEP block: STEP phosphatase inhibitors, primary screen, biochemical, fluorescence intensity, uHTS. recombinant STEP, OMFP fluorogenic substrate. AID 588621, 2011. Tyrosine-protein phosphatase non-receptor type 5 (Homo sapiens), P54829. inhibition, % at 20 µM. 360,000 compounds, 0.25% hits;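 active = inhibition at 20 µM, scaled per plate between control wells, above about 37%, limit read from the data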;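 note: 0% = DMSO with enzyme and substrate and 100% = substrate only without enzyme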
Target sequence (P54829 whole entry, looked up): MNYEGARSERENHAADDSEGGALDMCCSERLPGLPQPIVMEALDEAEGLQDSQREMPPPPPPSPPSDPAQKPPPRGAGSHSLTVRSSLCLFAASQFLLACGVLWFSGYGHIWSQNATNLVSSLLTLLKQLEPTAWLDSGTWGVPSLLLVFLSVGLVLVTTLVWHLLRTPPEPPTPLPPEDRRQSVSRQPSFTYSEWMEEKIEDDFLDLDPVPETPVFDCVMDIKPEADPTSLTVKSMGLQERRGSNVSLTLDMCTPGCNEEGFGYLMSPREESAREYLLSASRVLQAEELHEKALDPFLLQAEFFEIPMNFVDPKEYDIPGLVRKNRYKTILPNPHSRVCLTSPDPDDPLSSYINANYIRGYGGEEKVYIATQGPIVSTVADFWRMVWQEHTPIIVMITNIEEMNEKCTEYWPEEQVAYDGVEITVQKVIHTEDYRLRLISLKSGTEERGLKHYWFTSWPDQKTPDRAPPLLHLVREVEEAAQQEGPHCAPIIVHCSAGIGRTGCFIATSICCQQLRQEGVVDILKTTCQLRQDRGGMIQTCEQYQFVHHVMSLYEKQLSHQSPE
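System: isolated STEP enzyme; schedule: 20 min enzyme reaction at room temperature, protected from light; medium: Bis-Tris buffer pH 6.0, 2.5 mM DTT, 0.005% Tween 20; signal: fluorescence, 480/540 nm; dosing: single compound dose of 20 µM, 1% DMSO final; also added: OMFP substrate, 25 µM final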
GRK2 inh confirm: GRK2 aptamer-displacing inhibitors, retest, confirmation, biochemical, cherry pick 1, bead flow cytometry; 2,000 compounds, 4% hits; shares compounds with GRK2 inh; aptamer displacement, % at 10 µM; bead-bound GRK2, FAM-aptamer displacement; AID 504451, 2011;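 active = aptamer displacement above 40%, near three times the noise of non-fluorescent compounds, on plates passing quality checks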;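 note: negative values mostly reflect intrinsic compound fluorescence rather than true enhancement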
Aptamer quench 1: fluorescent aptamer quenching in GRK2 counter-screen dose response; AID 504521; fluorescence change (kMESF span), kMESF (test concentration not listed); Fluorescent RNA aptamer beads, flow cytometry; stronger effect = higher value; shares compounds with GRK2 inh; 110 tested, under 10 active;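 active = compounds whose bead fluorescence drops by more than 37 kMESF across the dose range, marking them as dye quenchers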
Aptamer quench SP: quenches fluorescent RNA aptamer, GRK2 hit artifact; shares compounds with GRK2 inh; Carboxyfluorescein RNA aptamer on beads, flow cytometry quenching; stronger effect = lower value; fluorescence response (% of DMSO), % at 10 µM; 2,000 tested, under 10 active; AID 504580;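 active = compounds that quench the bead-bound fluorescent RNA probe, cutting fluorescence to under half of the solvent control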;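 note: counterscreen run without GRK2 so only probe quenching by compound is measured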
GRK2 confirm 2: GRK2 aptamer-displacing inhibitors, hit retest, confirmation, biochemical, cherry pick 2, bead flow cytometry | shares compounds with GRK2 inh | bead-bound GRK2, FAM-aptamer displacement | inhibition of aptamer binding, % at 10 µM | 360 tested, under 10 active | AID 504782, 2011;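 active = inhibition of aptamer binding above 40%, about triple the noise seen with nonglowing compounds, on plates passing quality control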;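 note: negative values mostly come from compounds that fluoresce themselves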
FAM quench CP2: quenches fluorescent RNA aptamer, GRK2 hit artifact. fluorescence response vs DMSO, % at 10 µM. shares compounds with GRK2 inh. AID 588494. carboxyfluorescein RNA aptamer beads, flow cytometry quenching; stronger effect = lower value. 360 tested, under 10 active;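 active = response vs DMSO under 50%, meaning signal dropped by over half, treated as fluorescence quencher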;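 note: labelled aptamer on streptavidin beads without GRK2 as a quench counter-screen; 100% = bead fluorescence of DMSO wells and lower means quenching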
Active calls of the source: *; · = no result shown. This is a sample that favours compounds with a hit; in the whole collection about 2.2% have one here.

SMILES	GRK2 inh	DNMT1 inh	Scp-1 inhibitor	SUMO1 PPI mod	LMPTP block	STEP block	GRK2 inh confirm	Aptamer quench SP	others
Cc1c(/C=C2\SC(=Nc3cccc(C(=O)O)c3)NC2=O)c2ccccc2n1C	64*	2	11	0	0	1	3	105
COc1cc(OC)cc(-c2c(Sc3ccccc3)c3cc(-c4ccc(SC)cc4)ccc3n2C)c1	·	·	·	-42	0	·	·	·
O=C(Cc1cccs1)NCc1cccc(Br)c1	55*	4	3	-1	-1	-1	2	102
O=C(CSc1cn(CCNC(=O)c2ccccc2)c2ccccc12)NCc1ccco1	72*	-14	-5	1	1	4	-3	103
CCOC(=O)c1cnc2c(C#N)c(C)nn2c1C	47*	-3	0	3	-2	-4	-4	100
COC(=O)c1c(NC(=O)CN2C(=O)NC3(CCC(C)CC3)C2=O)sc2c1CCC2 (stereo unspecified)	4	6	20	0	3	-1	·	·
CCOc1ccc(-c2cc(C(=O)Nc3cc(OC)c(OC)c(OC)c3)[nH]n2)c(C)c1	·	-9	·	0	1	5	·	·
O=C(NCC1CCCO1)c1cccc(NC(=O)c2ccco2)c1 (stereo unspecified)	0	3	8	1	-1	9	-1	111
CC1=C2C3OC(=O)C(C)C3CCC2(C)C=CC1=NO (stereo unspecified)	·	1	-12	-1	-1	-2	·	·
C/C=C(\C)C(=O)NCCN1C2=NC[C@@H](C)N2C[C@H]1Cc1ccc(O)cc1	68*	-1	2	-2	0	-1	-3	99
COC(=O)c1[nH]c2ccc(C)cc2c1NC(=O)CN1CCCc2ccccc21	89*	13	-11	-12	5	1	-6	118
O=C1NC(=O)/C(=C\c2ccc(Br)o2)S1	90*	43	41	-11	1	6	6	94
CCc1nc2ccc(C(=O)NCCOc3ccc(OC)cc3)cn2c1N(CC)Cc1ccc(OC)c(OC)c1	·	-5	·	-1	-3	0	·	·
COc1ccc(Cl)cc1Nc1nnc(-c2ccncc2)s1	55*	39	90*	96*	0	83*	-11	103
c1ccc2c(c1)CSc1ccccc1N2	97*	-3	-4	1	0	-2	-4	97
COc1ccc(NC(=O)C2CSC(C)(C)N2C=O)cc1 (stereo unspecified)	75*	-1	-3	1	0	0	-3	100
COC(=O)CN1C(=O)CSc2ccc(S(=O)(=O)N3CCC(C)CC3)cc21	·	-1	·	3	0	-2	·	·
COc1ccc(Cc2nc3ccc(C(=O)N(C)Cc4nccn4C)cc3o2)cc1	·	-2	·	-4	-1	-3	·	·
CC(c1ccco1)N(C(=O)C12CC3CC(CC(C)(C3)C1)C2)c1ccccn1 (stereo unspecified)	55*	2	0	-2	0	4	-7	99
CC1CCCN(C(C(=O)Nc2ccc3c(c2)OCO3)c2ccccc2)C1 (stereo unspecified)	0	-1	-3	0	-1	-3	·	·
COc1c(F)c(F)c(C(=O)O)c(Nc2cccc(C)c2)c1F	1	14	-8	3	-1	-3	·	·
O=C(NC1CC1)c1cccc2c1C(=O)c1ccc(N3CCC(Cc4ccccc4)CC3)cc1S2(=O)=O	73*	-5	4	-34	4	-6	·	·	GRK2 confirm 2=-20;FAM quench CP2=101
O=C(CSc1ccccc1)Nc1ccc(Cl)c(S(=O)(=O)N2CCOCC2)c1	21	-5	-10	6	1	-2	-3	97
O=C(Nc1ccc(S(=O)(=O)N2CCCCC2)cc1)C1CC(=O)N(c2ccccc2)C1 (stereo unspecified)	1	-2	-10	1	1	0	·	·
CCOC(=O)c1c(NC(=O)CCS(=O)(=O)c2ccccc2)sc2c1CCN(C(C)C)C2	0	-2	-5	-2	2	-1	·	·
SMILES	GRK2 inh	DNMT1 inh	Scp-1 inhibitor	SUMO1 PPI mod	LMPTP block	STEP block	GRK2 inh confirm	Aptamer quench SP	others
CCCCn1nnnc1C(c1ccccc1)N1CCN(c2ccc(C)cc2)CC1 (stereo unspecified)	·	·	·	-3	2	·	·	·
Cc1ccc(C(=O)NCCCNCCCNC(=O)c2ccc(C)nc2)cn1	45*	-1	-3	0	-4	0	0	98
CCN(CC)C(=O)Cc1cc(C(=O)O)c2ccccc2n1	29	0	-3	9	-1	-1	-8	104
COc1cccc(C2CC(C(F)(F)F)n3nc(C(=O)Nc4c(C)n(C)n(-c5ccccc5)c4=O)cc3N2)c1 (stereo unspecified)	3	2	-7	-2	-1	-3	·	·
CCN=C1S/C(=C\c2ccc(-c3cccc(C(=O)O)c3)o2)C(=O)N1CC	34	18	42	-2	2	2	5	83
CC(C)(C)c1ccc(C(=O)N2[C@H](COCc3ccccc3)C=CS2(=O)=O)cc1	·	5	·	4	2	-2	·	·
